Experiments:
[1] = target: Phosphodiesterase 8 (Homo sapiens, UniProt O95263+O60658); experiment: Inhibition of PDE8 (unknown origin) using FAM-cAMP as substrate after 60 mins by fluorescence assay; assay type: protein assay
[2] = target: cGMP-specific 3',5'-cyclic phosphodiesterase (Homo sapiens, UniProt O76074); experiment: Inhibition of PDE5 (unknown origin) using FAM-cGMP as substrate after 60 mins by fluorescence assay
[3] = target: Phosphodiesterase 1 (Homo sapiens, UniProt P54750+Q01064+Q14123); experiment: Inhibition of PDE1 (unknown origin) using FAM-cGMP and FAM-cAMP as substrate after 60 mins by fluorescence assay; assay type: protein assay
[4] = target: High affinity cGMP-specific 3',5'-cyclic phosphodiesterase 9A (Homo sapiens, UniProt O76083); experiment: Inhibition of PDE9 (unknown origin) using FAM-cGMP as substrate after 60 mins by fluorescence assay
[5] = target: Phosphodiesterase 7 (Homo sapiens, UniProt Q13946+Q9NP56); experiment: Inhibition of PDE7 (unknown origin) using FAM-cAMP as substrate after 60 mins by fluorescence assay; assay type: protein assay
[6] = target: cGMP-dependent 3',5'-cyclic phosphodiesterase (Homo sapiens, UniProt O00408); experiment: Inhibition of PDE2 (unknown origin) using FAM-cGMP and FAM-cAMP as substrate after 60 mins by fluorescence assay
[7] = target: cAMP and cAMP-inhibited cGMP 3',5'-cyclic phosphodiesterase 10A (Homo sapiens, UniProt Q9Y233); experiment: Inhibition of PDE10 (unknown origin) using FAM-cGMP and FAM-cAMP as substrate after 60 mins by fluorescence assay
[8] = target: Phosphodiesterase 3 (Homo sapiens, UniProt Q14432+Q13370); experiment: Inhibition of PDE3 (unknown origin) using FAM-cGMP and FAM-cAMP as substrate after 60 mins by fluorescence assay; assay type: protein assay
[9] = species: Homo sapiens; experiment: Selectivity ratio of IC50 for PDE4 (unknown origin) to IC50 for PDE5 (unknown origin)
[10] = species: Homo sapiens; experiment: Selectivity ratio of IC50 for PDE10 (unknown origin) to IC50 for PDE5 (unknown origin)
[11] = species: Homo sapiens; experiment: Selectivity ratio of IC50 for PDE8 (unknown origin) to IC50 for PDE5 (unknown origin)
[12] = species: Homo sapiens; experiment: Selectivity ratio of IC50 for PDE11 (unknown origin) to IC50 for PDE5 (unknown origin)
[13] = target: Phosphodiesterase 6; experiment: Inhibition of PDE6 (unknown origin) using FAM-cGMP as substrate after 60 mins by fluorescence assay; assay type: protein assay, Homo sapiens
[14] = species: Homo sapiens; experiment: Selectivity ratio of IC50 for PDE1 (unknown origin) to IC50 for PDE5 (unknown origin)
[15] = target: Dual 3',5'-cyclic-AMP and -GMP phosphodiesterase 11A (Homo sapiens, UniProt Q9HCR9); experiment: Inhibition of PDE11 (unknown origin) using FAM-cGMP and FAM-cAMP as substrate after 60 mins by fluorescence assay
[16] = species: Homo sapiens; experiment: Selectivity ratio of IC50 for PDE7 (unknown origin) to IC50 for PDE5 (unknown origin)
[17] = species: Homo sapiens; experiment: Selectivity ratio of IC50 for PDE9 (unknown origin) to IC50 for PDE5 (unknown origin)
[18] = species: Homo sapiens; experiment: Selectivity ratio of IC50 for PDE2 (unknown origin) to IC50 for PDE5 (unknown origin)
[19] = species: Homo sapiens; experiment: Selectivity ratio of IC50 for PDE3 (unknown origin) to IC50 for PDE5 (unknown origin)
[20] = target: Phosphodiesterase 4 (Homo sapiens, UniProt P27815+Q08499+Q07343+Q08493); experiment: Inhibition of PDE4 (unknown origin) using FAM-cAMP as substrate after 60 mins by fluorescence assay; assay type: protein assay
[21] = species: Homo sapiens; experiment: Selectivity ratio of IC50 for PDE6 (unknown origin) to IC50 for PDE5 (unknown origin)
[22] = tested on: Plasma; experiment: AUC (0 to infinity) in mouse plasma at 50 mg/kg, po; assay type: ADME, organism-based; parameters: time infinity, dose 50 mg/kg, route oral; details: in vivo
Outline: (§1)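 Male BALB/c mice dosed once orally at 50 mg/kg in 0.05% aqueous methylcellulose. Blood (retro-orbital, heparin) and brain were taken at 0, 0.25, 0.5, 1, 2 and 4 h, three mice per time point. Plasma and methanol brain homogenate were extracted with methanol plus internal standard and analysed by LC/MS/MS. Quantitation used analyte/internal standard peak-area ratios with weighted (1/x2) linear regression.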

[23] = tested on: Plasma; experiment: Cmax in mouse plasma at 50 mg/kg, po; assay type: ADME, organism-based; parameters: dose 50 mg/kg, route oral; details: in vivo; outline: as §1
[24] = tested on: Mus musculus; experiment: Inhibition of PDE5 in C57Bl6 mouse assessed as increase in electric shock-induced hippocampal cGMP level measured per mg of protein at 3 mg/kg, ip administered 30 mins prior to electric shock induction measured after 10 secs (reference value: 0.318 0.0145 pmol); assay type: functional, Hippocampus; details: route intraperitoneal
Outline: (§2)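 Male and female C57Bl6 mice, 2–3 months old, 20–25 g, received 3 mg/kg i.p. in 2% DMSO/2% Tween or vehicle alone. Foot shock was given 30 min later. Mice were killed 10 s, 1 min or 3 min after shock and the hippocampus was snap-frozen. cGMP was measured by enzyme immunoassay in duplicate and normalised to BCA protein; n=3 per group.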

[25] = tested on: Mus musculus; experiment: Reversal of contextual fear memory deficit in amyloid beta42-infused mouse assessed as increase in freezing behavior at 3 to 10 mg/kg, po administered immediately post electric shock measured after 24 hrs (reference value: 10%); assay type: functional; details: dose mg/kg 3-10
Outline: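 Aβ42 (200 nM, 1 μl over 1 min) or vehicle was infused bilaterally into the dorsal hippocampus through cannulas implanted 6–8 days earlier under Avertin. Infusion was 15 min before foot-shock training. Compound was given at 3 or 10 mg/kg p.o. immediately after training. Freezing was scored for 5 min in the same chamber 24 h later.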

[26] = tested on: Mus musculus; experiment: Inhibition of PDE5 in C57Bl6 mouse assessed as increase in electric shock-induced hippocampal cGMP level measured per mg of protein at 3 mg/kg, ip administered 30 mins prior to electric shock induction measured after 1 min (reference value: 0.41 0.028 pmol); assay type: functional, Hippocampus; details: route intraperitoneal; outline: as §2
[27] = Ratio of AUC (0 to infinity) in mouse brain to AUC (0 to infinity) in mouse plasma; assay type: ADME, cell-free
Outline: (§3)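 Male BALB/c mice given 50 mg/kg p.o. in 0.05% methylcellulose aqueous solution. Blood (retro-orbital, heparin) and brain taken at 0, 0.25, 0.5, 1.0, 2.0 and 4.0 h, three mice per time point. Plasma and methanol brain homogenate extracted with internal standard and quantified by LC/MS/MS (peak area ratio, weighted linear regression). Ratio is brain over plasma parameter.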

[28] = tested on: Plasma; experiment: AUC (0 to t) in mouse plasma at 50 mg/kg, po; assay type: ADME, organism-based; parameters: dose 50 mg/kg, route oral; details: in vivo; outline: as §1
[29] = Cmax in mouse brain at 50 mg/kg, po; assay type: ADME, organism-based; parameters: dose 50 mg/kg, route oral; outline: as §1
[30] = tested on: Plasma; experiment: Tmax in mouse plasma at 50 mg/kg, po; assay type: ADME, organism-based; parameters: dose 50 mg/kg, route oral; details: in vivo; outline: as §1
[31] = tested on: Mus musculus; experiment: Reversal of contextual fear memory deficit in APP/PS1 transgenic mouse assessed as increase in freezing behavior at 3 mg/kg, ip after 3 weeks (reference value: 10%); assay type: functional; details: route intraperitoneal
[32] = tested on: Brain; experiment: AUC (0 to t) in mouse brain at 50 mg/kg, po; assay type: ADME, organism-based; parameters: dose 50 mg/kg, route oral; details: in vivo; outline: as §1
[33] = tested on: Hippocampus; experiment: Reversal of amyloid beta42-induced post synaptic dysfunction in mouse hippocampal assessed as increase in theta burst-induced long term potentiation at 50 nM incubated 10 mins prior to theta burst induction measured after 60 mins for 5 mins by electrophysiological assay (reference value: 144.65 9.99%); assay type: functional
[34] = Ratio of Cmax in mouse brain to Cmax in mouse plasma; assay type: ADME, cell-free; outline: as §3
[35] = tested on: Hippocampus; experiment: Reversal of post synaptic dysfunction in APP/PS1 transgenic mouse hippocampal assessed as increase in theta burst-induced long term potentiation at 50 nM incubated 10 mins prior to theta burst induction measured after 2 hrs for 5 mins by electrophysiological assay (reference value: 145.84 7.78%); assay type: functional
Outline: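 Transverse hippocampal slices (400 μm) from APP/PS1 mice were kept in an interface chamber at 29 °C and perfused with aerated ACSF, pH 7.4. Compound (50 nM) was bath-applied for 10 min before tetanus. CA1 fEPSP slopes were expressed as % of baseline, averaged over the last 5 min of a 2 h recording.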

[36] = tested on: Mus musculus; experiment: Reversal of contextual fear memory deficit in APP/PS1 transgenic mouse assessed as increase in freezing behavior at 3 mg/kg/day, ip administered 3 weeks measured after 9 to 12 weeks […] (reference value: 10%); assay type: functional; details: route intraperitoneal
[37] = tested on: Brain; experiment: Tmax in mouse brain at 50 mg/kg, po; assay type: ADME, organism-based; parameters: dose 50 mg/kg, route oral; details: in vivo; outline: as §1
[38] = tested on: Brain; experiment: AUC (0 to infinity) in mouse brain at 50 mg/kg, po; assay type: ADME, organism-based; parameters: dose 50 mg/kg, route oral, time infinity; details: in vivo; outline: as §1
[39] = tested on: Brain; experiment: Mean residence time in mouse brain at 50 mg/kg, po; assay type: ADME, organism-based; parameters: dose 50 mg/kg, route oral; details: in vivo; outline: as §1
[40] = tested on: Mus musculus; experiment: Reversal of post synaptic dysfunction in APP/PS1 transgenic mouse assessed as increase in theta burst-induced long term potentiation at 3 mg/kg/day, ip administered 3 weeks measured after 9 to 12 weeks […] (reference value: 112.29 9.12%); assay type: functional; details: route intraperitoneal
[41] = tested on: Plasma; experiment: Mean residence time in mouse plasma at 50 mg/kg, po; assay type: ADME, organism-based; parameters: dose 50 mg/kg, route oral; details: in vivo
[42] = Ratio of AUC (0 to t) in mouse brain to AUC (0 to t) in mouse plasma; assay type: ADME, cell-free; outline: as §3
[43] = tested on: Mus musculus; experiment: Inhibition of PDE5 in C57Bl6 mouse assessed as increase in electric shock-induced hippocampal cGMP level measured per mg of protein at 3 mg/kg, ip administered 30 mins prior to electric shock induction measured after 3 mins (reference value: 0.46 0.0385 pmol); assay type: functional, Hippocampus; details: route intraperitoneal; outline: as §2

Sequence of cGMP-dependent 3',5'-cyclic phosphodiesterase (O00408 whole entry): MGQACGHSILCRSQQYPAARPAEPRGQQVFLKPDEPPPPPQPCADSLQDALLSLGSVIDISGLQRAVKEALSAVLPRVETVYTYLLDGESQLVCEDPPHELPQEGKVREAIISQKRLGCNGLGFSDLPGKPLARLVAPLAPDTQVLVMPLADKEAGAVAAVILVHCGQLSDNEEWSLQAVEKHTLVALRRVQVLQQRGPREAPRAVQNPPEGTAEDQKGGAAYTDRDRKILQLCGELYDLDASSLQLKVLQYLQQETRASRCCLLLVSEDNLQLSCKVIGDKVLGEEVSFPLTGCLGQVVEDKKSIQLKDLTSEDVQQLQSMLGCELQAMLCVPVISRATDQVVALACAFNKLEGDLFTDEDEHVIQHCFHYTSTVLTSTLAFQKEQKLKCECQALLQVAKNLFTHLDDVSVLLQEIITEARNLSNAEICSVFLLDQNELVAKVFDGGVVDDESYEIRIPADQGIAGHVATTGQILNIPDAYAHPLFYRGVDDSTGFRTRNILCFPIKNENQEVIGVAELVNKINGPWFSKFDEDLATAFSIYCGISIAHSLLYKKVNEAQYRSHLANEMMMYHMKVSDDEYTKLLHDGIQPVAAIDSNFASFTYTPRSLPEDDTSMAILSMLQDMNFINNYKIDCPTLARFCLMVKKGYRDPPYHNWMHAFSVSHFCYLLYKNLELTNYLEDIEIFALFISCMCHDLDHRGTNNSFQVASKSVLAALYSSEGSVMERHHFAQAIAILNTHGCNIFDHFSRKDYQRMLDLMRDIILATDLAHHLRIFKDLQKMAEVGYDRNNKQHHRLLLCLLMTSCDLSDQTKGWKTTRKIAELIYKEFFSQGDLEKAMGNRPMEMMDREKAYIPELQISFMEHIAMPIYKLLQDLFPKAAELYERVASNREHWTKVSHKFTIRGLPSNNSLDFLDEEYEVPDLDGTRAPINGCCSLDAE
Sequence of High affinity cGMP-specific 3',5'-cyclic phosphodiesterase 9A (O76083 whole entry): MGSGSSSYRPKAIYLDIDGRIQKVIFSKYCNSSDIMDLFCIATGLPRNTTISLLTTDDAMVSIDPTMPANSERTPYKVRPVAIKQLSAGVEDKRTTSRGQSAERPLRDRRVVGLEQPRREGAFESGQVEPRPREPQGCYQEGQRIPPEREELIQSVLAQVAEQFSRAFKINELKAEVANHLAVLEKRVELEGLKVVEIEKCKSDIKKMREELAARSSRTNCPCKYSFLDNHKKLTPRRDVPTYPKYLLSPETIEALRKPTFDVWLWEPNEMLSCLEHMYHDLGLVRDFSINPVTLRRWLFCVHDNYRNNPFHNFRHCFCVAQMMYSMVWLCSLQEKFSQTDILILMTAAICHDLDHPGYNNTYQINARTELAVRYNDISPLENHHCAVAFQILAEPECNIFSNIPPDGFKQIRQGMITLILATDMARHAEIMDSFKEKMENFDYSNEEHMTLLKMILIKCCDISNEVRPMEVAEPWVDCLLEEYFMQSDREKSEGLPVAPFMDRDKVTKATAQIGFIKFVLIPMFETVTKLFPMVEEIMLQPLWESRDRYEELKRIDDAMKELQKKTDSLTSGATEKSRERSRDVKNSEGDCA
Sequence of cAMP and cAMP-inhibited cGMP 3',5'-cyclic phosphodiesterase 10A (Q9Y233 whole entry): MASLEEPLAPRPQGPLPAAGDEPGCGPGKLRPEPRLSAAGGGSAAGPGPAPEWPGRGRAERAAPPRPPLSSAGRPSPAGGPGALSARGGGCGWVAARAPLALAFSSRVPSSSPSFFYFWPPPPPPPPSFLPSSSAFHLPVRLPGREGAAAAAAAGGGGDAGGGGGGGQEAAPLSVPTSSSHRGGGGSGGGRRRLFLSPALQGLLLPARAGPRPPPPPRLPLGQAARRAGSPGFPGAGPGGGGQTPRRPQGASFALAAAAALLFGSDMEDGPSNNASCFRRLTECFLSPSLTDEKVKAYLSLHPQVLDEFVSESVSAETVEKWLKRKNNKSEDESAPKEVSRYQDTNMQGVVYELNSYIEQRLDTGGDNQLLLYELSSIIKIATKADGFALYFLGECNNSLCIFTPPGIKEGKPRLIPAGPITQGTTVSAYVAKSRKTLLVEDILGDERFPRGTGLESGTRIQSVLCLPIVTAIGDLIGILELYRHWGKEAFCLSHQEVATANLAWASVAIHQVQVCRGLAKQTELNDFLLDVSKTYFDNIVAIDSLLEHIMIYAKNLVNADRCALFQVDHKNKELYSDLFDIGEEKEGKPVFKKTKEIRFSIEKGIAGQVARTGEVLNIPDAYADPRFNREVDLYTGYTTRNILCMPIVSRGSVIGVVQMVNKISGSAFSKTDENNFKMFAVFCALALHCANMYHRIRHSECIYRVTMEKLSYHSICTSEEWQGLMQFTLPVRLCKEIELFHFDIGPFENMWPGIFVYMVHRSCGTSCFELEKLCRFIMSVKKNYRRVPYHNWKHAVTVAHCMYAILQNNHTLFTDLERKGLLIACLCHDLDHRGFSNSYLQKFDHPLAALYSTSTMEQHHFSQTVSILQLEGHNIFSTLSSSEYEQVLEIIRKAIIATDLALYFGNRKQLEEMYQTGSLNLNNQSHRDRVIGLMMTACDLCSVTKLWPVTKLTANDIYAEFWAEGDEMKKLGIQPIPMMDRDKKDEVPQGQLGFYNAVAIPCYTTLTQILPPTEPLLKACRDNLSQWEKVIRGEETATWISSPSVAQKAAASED
Sequence of Dual 3',5'-cyclic-AMP and -GMP phosphodiesterase 11A (Q9HCR9 whole entry): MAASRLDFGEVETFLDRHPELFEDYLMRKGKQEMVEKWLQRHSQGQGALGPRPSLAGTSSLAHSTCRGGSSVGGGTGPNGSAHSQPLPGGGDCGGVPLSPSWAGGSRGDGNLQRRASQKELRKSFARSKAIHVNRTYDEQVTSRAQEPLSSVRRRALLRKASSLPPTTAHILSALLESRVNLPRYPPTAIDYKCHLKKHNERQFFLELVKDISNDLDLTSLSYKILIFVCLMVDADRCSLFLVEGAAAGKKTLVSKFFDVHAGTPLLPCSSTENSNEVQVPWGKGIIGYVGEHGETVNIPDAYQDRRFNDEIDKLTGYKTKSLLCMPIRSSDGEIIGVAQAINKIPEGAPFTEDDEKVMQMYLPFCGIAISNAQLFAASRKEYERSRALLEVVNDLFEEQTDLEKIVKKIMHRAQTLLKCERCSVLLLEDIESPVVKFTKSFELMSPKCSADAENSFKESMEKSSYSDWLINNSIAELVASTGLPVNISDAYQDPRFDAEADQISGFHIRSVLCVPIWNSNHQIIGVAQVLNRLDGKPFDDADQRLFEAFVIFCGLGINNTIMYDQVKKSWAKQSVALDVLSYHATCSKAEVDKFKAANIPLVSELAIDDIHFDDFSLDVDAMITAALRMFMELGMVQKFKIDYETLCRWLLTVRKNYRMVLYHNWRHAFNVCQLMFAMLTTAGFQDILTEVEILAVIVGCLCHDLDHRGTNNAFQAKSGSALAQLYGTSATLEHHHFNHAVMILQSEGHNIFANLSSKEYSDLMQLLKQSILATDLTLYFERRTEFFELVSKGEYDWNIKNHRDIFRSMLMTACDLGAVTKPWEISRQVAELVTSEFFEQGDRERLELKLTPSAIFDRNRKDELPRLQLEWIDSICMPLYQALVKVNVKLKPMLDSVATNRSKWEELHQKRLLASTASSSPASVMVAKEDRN

CCCc1nc(C)c2c(=O)nc(-c3cc(S(=O)(=O)N4CCN(CC)CC4)ccc3OCC)[nH]n12
IC50 [1]: > 10 µM

CCNc1cc(C#N)cc2c(NCc3ccc(OC)c(Cl)c3)c(CO)cnc12
IC50 [2]: 0.015 µM

COc1ccc(CNc2c(CO)cnc3c(N4CCOCC4)cc(C#N)cc23)cc1Cl
IC50 [2]: 0.00063 µM

COc1ccc(CNc2c(CO)cnc3c(NCCN(C)C)cc(C#N)cc23)cc1Cl
IC50 [2]: 0.0043 µM

CN1CC(=O)N2[C@H](c3ccc4c(c3)OCO4)c3[nH]c4ccccc4c3C[C@@H]2C1=O
IC50 [3]: > 10 µM | IC50 [4]: > 10 µM | IC50 [5]: > 10 µM | IC50 [6]: > 10 µM | IC50 [7]: > 10 µM | IC50 [8]: > 10 µM | IC50 [1]: > 10 µM

COc1ccc(CNc2c(CO)cnc3c(N(C)C)cc(C#N)cc23)cc1Cl
IC50 [3]: > 10 µM | Ratio IC50 [9]: > 10000 | Ratio IC50 [10]: > 10000 | Ratio IC50 [11]: > 10000 | Ratio IC50 [12]: > 10000 | IC50 [13]: 5.1 µM | Ratio IC50 [14]: > 10000 | IC50 [15]: > 10 µM | Ratio IC50 [16]: > 10000 | Ratio IC50 [17]: > 10000 | Ratio IC50 [18]: > 10000 | IC50 [4]: > 10 µM | Ratio IC50 [19]: > 10000 | IC50 [5]: > 10 µM | IC50 [6]: > 10 µM | IC50 [7]: > 10 µM | IC50 [8]: > 10 µM | IC50 [20]: > 10 µM | IC50 [2]: 0.0004 µM | IC50 [1]: > 10 µM | Ratio IC50 [21]: 12800

COc1ccc(CNc2c(CO)cnc3c(NC4CC4)cc(C#N)cc23)cc1Cl
IC50 [2]: 0.0041 µM

COc1ccc(CNc2c(CO)cnc3c(C4CC4)cc(C#N)cc23)cc1Cl
IC50 [3]: > 10 µM | Ratio IC50 [9]: > 10000 | AUC [22]: 1133 ng·h/mL | Cmax [23]: 1022 ng/mL | Ratio IC50 [10]: > 10000 | Ratio IC50 [11]: > 10000 | Activity [24]: 0.83 pmol | Activity [25]: 30% | Ratio IC50 [12]: > 10000 | Activity [26]: 0.69 pmol | IC50 [13]: 0.339 µM | Ratio AUC [27]: 0.37 | AUCt [28]: 1014 ng·h/mL | Cmax [29]: 385 ng/g | Ratio IC50 [14]: > 10000 | IC50 [15]: > 10 µM | Tmax [30]: 0.5 h | Ratio IC50 [16]: > 10000 | Activity [31]: 30% | Ratio IC50 [17]: > 10000 | Ratio IC50 [18]: > 10000 | AUCt [32]: 418 ng·h/g | Activity [33]: 192.63% | IC50 [4]: > 10 µM | Ratio IC50 [19]: > 10000 | IC50 [5]: > 10 µM | IC50 [6]: > 10 µM | Ratio [34]: 0.38 | Activity [35]: 180.85% | Activity [36]: 30% | IC50 [7]: > 10 µM | IC50 [8]: > 10 µM | Tmax [37]: 0.5 h | AUC [38]: 420 ng·h/g | IC50 [20]: > 10 µM | MRT [39]: 1.66 h | Activity [40]: 180.9% | MRT [41]: 1.61 h | Ratio AUC [42]: 0.41 | IC50 [1]: > 10 µM | Activity [43]: 0.89 pmol | Ratio IC50 [21]: 1260
